Test results as given in ChEMBL document CHEMBL2093137, “WHO-TDR NTD Screening”.
In brackets after ≈: the same amount, converted by molar mass.

Assays:
Onchocerca ochengi [1] = assay: (§1) WHO-TDR: Onchocerciasis; format: functional; design: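 at 12.5 µM on microfilariae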
How it was run: (§2)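 Following previously published standard procedures, with reference drugs as positive controls, a diverse Life Chemicals library was tested on whole Onchocerca ochengi or Onchocerca lienalis microfilariae. The library held 10,000 compounds filtered for drug-likeness and reactive groups. Activity is recorded both as percent inhibition and as IC50.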

Leishmania infantum = assay: WHO-TDR: Leishmaniasis; format: functional, organism-based, Mus musculus; details: Macrophage
How it was run: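 A diverse library of 10,000 compounds from Life Chemicals, filtered for drug-likeness and reactive groups, was screened against whole organisms. The targets were intracellular amastigotes of Leishmania infantum MHOM/MA(BE)/67 growing in murine peritoneal macrophages. Previously published standard procedures were followed, with a reference drug as positive control. Antiparasitic potency is given as IC50.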

Trypanosoma cruzi = assay: WHO-TDR: Chagas disease; format: functional, organism-based, Homo sapiens; details: MRC5
How it was run: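 Intracellular amastigotes of the Trypanosoma cruzi Tulahuen CL2 beta-galactosidase strain, grown in MRC-5SV2 human lung fibroblast host cells, were tested in a whole-organism screen. The compounds came from a 10,000-member diverse Life Chemicals library that had been filtered for drug-likeness and reactive groups. Previously published standard procedures were followed, with a reference drug as positive control, and potency is reported as IC50.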

[2] = WHO-TDR: Cytotoxicity; format: toxicity, cell-based; details: human, MRC5 cells
[3] = tested on: Trypanosoma brucei brucei; assay: WHO-TDR: Human African Trypanosomiasis (HAT); format: functional, organism-based; details: Squib-427
How it was run: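 A diverse library of 10,000 compounds from Life Chemicals, filtered for drug-likeness and reactive groups, was screened against bloodstream forms of Trypanosoma brucei Squib 427 strain in a whole-organism assay. Previously published standard procedures were followed, with reference drugs serving as positive controls. Antiparasitic potency is given as IC50.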

Onchocerca ochengi [4] = assay: as §1; format: functional; design: concentration or dose not given beside the values; how it was run: as §2; remark: listed apart in the source
Plasmodium falciparum K1 = assay: WHO-TDR: Malaria; format: functional, organism-based, Homo sapiens; details: Erythrocyte
How it was run: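 A diverse library of 10,000 compounds from Life Chemicals, filtered for drug-likeness and reactive groups, was screened against the intra-erythrocytic Plasmodium falciparum K1 strain in human red blood cells. Previously published standard procedures were followed, with a reference drug as positive control. Antiplasmodial potency is given as IC50.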

Schistosoma mansoni = assay: WHO-TDR: Schistosomiasis; format: functional; design: concentration or dose not given beside the values
How it was run: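 Activity appears as percent inhibition and as IC50. The underlying screen tested a diverse library of 10,000 compounds, supplied by Life Chemicals, on whole larval and/or adult worms of the Puerto Rican strain of Schistosoma mansoni.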

| SMILES | % Inhibition (Onchocerca ochengi [1]) [%] | IC50 (Leishmania infantum) [µg/mL] | IC50 (Trypanosoma cruzi) [µg/mL] | IC50 [2] [µg/mL] | IC50 [3] [µg/mL] | % Inhibition (Onchocerca ochengi [4]) [%] | IC50 (Plasmodium falciparum K1) [µg/mL] | % Inhibition (Schistosoma mansoni) [%] |
| --- | --- | --- | --- | --- | --- | --- | --- | --- |
| O=C(COc1ccc(F)cc1)NCC(c1ccsc1)N1CCc2ccccc2C1 (centres undefined) | 0 | > 12.3 | 3.73 (≈ 9.09 µM) | > 12.3 | 4.19 (≈ 10.2 µM) | 100 | > 12.3 | 0 |
| CCOc1ccccc1NC(=O)Cn1c(=O)n(Cc2cccs2)c(=O)c2ncccc21 | 0 | > 13.1 | > 13.1 | > 13.1 | 4.24 (≈ 9.72 µM) | 100 | 2.95 (≈ 6.76 µM) | 0 |
| CC(C)c1ccc(NC(=O)c2n[nH]c3ccccc23)cc1 | 0 | > 8.38 | 2.58 (≈ 9.23 µM) | > 8.38 | 2.65 (≈ 9.49 µM) | 100 | > 8.38 | 0 |
| O=C(Nc1nc(-c2ccncc2)cs1)C1CCCN(S(=O)(=O)c2ccc(Cl)s2)C1 (centres undefined) | 0 | 4.55 (≈ 9.71 µM) | 0.243 (≈ 0.518 µM) | > 14.1 | 4.5 (≈ 9.6 µM) | 50 | 6.68 (≈ 14.2 µM) | 0 |
| O=C(NCCC1=CCCCC1)c1n[nH]c2ccccc12 | 0 | > 8.08 | > 8.08 | > 8.08 | > 8.08 | 100 | > 8.08 | 0 |
| Cc1cc(=O)[nH]c(-n2nc(C)cc2NC(=O)c2ccc(S(=O)(=O)N3CCCCC3)cc2)n1 | 0 | 4.43 (≈ 9.71 µM) | 0.418 (≈ 0.915 µM) | 0.445 (≈ 0.975 µM) | 0.449 (≈ 0.983 µM) | 0 | 0.137 (≈ 0.3 µM) | 25 |
| COc1cc(CSc2nc(CC(=O)NCc3ccco3)cs2)cc(OC)c1 | 0 | > 12.1 | 2.99 (≈ 7.4 µM) | 7.55 (≈ 18.7 µM) | > 1.21 | 100 | > 12.1 | 0 |
| CCOC(=O)c1ccccc1NC(=O)CSc1ncc(-c2ccccc2)[nH]1 | 0 | > 11.4 | > 11.4 | > 11.4 | > 11.4 | 100 | > 11.4 | 0 |
| CC1(C)COc2ccc(NS(=O)(=O)c3cccc4ccccc34)cc2NC1=O | 0 | > 11.9 | > 11.9 | > 11.9 | 6.16 (≈ 15.5 µM) | 100 | > 11.9 | 0 |
| CSCc1csc(NC(=O)Cc2ccc(Cl)cc2)n1 | 75 | > 9.38 | 2.47 (≈ 7.91 µM) | 3.7 (≈ 11.8 µM) | 3 (≈ 9.6 µM) | 100 | 5.98 (≈ 19.1 µM) | 0 |
| O=C(NCCc1c[nH]c2ccccc12)c1n[nH]c2ccccc12 | 0 | > 9.13 | 8.2 (≈ 27 µM) | > 9.13 | > 9.13 | 100 | > 9.13 | 0 |
| CC1Cc2ccccc2N1C(=O)Cc1csc(SCC(=O)Nc2ccc(F)cc2)n1 (centres undefined) | 0 | > 13.2 | 4.42 (≈ 10 µM) | > 13.2 | > 13.2 | 100 | > 13.2 | 0 |
| O=C(Nc1nc(CSCc2ccc(F)cc2)cs1)c1ccco1 | 0 | > 10.5 | > 10.5 | > 10.5 | > 10.5 | 100 | > 10.5 | 0 |
| CCOC(=O)c1ccc(NC(=O)CC2CCCCN2S(=O)(=O)c2ccc(OC)cc2)cc1 (centres undefined) | 0 | > 13.8 | 0.449 (≈ 0.975 µM) | 2.03 (≈ 4.4 µM) | 4.53 (≈ 9.83 µM) | 0 | > 13.8 | 0 |
| Cc1ccc(NC(=O)CN2CCC(C(=O)NCCc3c[nH]c4ccccc34)CC2)c(C)c1 | 0 | > 13 | 4.92 (≈ 11.4 µM) | > 13 | > 13 | 100 | > 13 | 0 |
| Cc1nn2c(=O)[nH]c(SCc3ccccn3)nc2c1-c1ccccc1 | 0 | > 10.5 | > 10.5 | > 10.5 | > 10.5 | 100 | > 10.5 | 0 |
| CCCN1C(=O)CCc2cc(NS(=O)(=O)c3ccc(F)cc3)ccc21 | 0 | > 10.9 | 10.9 (≈ 30 µM) | > 10.9 | 3.56 (≈ 9.83 µM) | 100 | > 10.9 | 0 |
| NC(=O)c1csc(NC(=O)C2(c3ccc(Cl)cc3)CCCC2)n1 | 0 | > 10.5 | > 10.5 | > 10.5 | 3.72 (≈ 10.6 µM) | 100 | > 10.5 | 0 |
| CCc1ccc(S(=O)(=O)Nc2ccc3c(c2)NC(=O)C(C)(C)CO3)s1 | 60 | 3.69 (≈ 9.71 µM) | 3.45 (≈ 9.08 µM) | > 11.4 | 3.08 (≈ 8.08 µM) | 100 | > 11.4 | 0 |
| C=CCN1C(=O)C(C)(C)COc2cc(NS(=O)(=O)C3CCCCC3)ccc21 | 60 | > 11.8 | 8.42 (≈ 21.4 µM) | > 11.8 | 3.72 (≈ 9.49 µM) | 100 | > 11.8 | 0 |
| C=CCN1C(=O)C(C)(C)COc2cc(NS(=O)(=O)c3ccccc3Cl)ccc21 | 0 | 4.09 (≈ 9.71 µM) | 4.05 (≈ 9.61 µM) | > 12.6 | 4.04 (≈ 9.6 µM) | 100 | > 12.6 | 0 |
| COc1ccc(CCNC(=O)NCC2CC(=O)N(c3ccc(Cl)cc3)C2)cc1 (centres undefined) | 75 | > 12.1 | 6.28 (≈ 15.6 µM) | > 12.1 | > 12.1 | 100 | > 12.1 | 0 |
| Cc1nnc(NC(=O)COc2cccc3ccc(N4CCCC(C)C4)nc23)s1 (centres undefined) | 0 | 6.18 (≈ 15.5 µM) | 0.407 (≈ 1.02 µM) | > 11.9 | > 11.9 | 50 | > 11.9 | 0 |
